Assay results from different studies.
Lines come from different studies, so protocols differ.
PDGFRA D842V: Platelet-derived growth factor receptor alpha (PDGFRA, Homo sapiens, UniProt P16234, D842V)
PDGFRA: Platelet-derived growth factor receptor alpha (PDGFRA, Homo sapiens, UniProt P16234)
PDGFRA V561D: Platelet-derived growth factor receptor alpha (PDGFRA, Homo sapiens, UniProt P16234, V561D)
PDGFRA T674I: Platelet-derived growth factor receptor alpha (PDGFRA, Homo sapiens, UniProt P16234, T674I)

CNC(=O)c1cc(Oc2ccc(NC(=O)Nc3ccc(Cl)c(C(F)(F)F)c3)cc2)ccn1
inhibition (PDGFRA D842V; enzyme activity, inhibitor; 10 µM): 99%

COc1cc2ncnc(Nc3ccc(Oc4ccccc4)c(C)c3C)c2cc1OC
inhibition (PDGFRA D842V; enzyme activity, inhibitor; 1 µM): 3%

Cc1ccc(Nc2nccc(N(C)c3ccc4c(C)n(C)nc4c3)n2)cc1S(N)(=O)=O
remaining signal (PDGFRA; cell-free assay, inhibitor; 0.5 µM): 13.9%

Cc1cnc(NC2CCOCC2)nc1-n1cnc(C(=O)NC(CN)c2cc(F)cc(Cl)c2)c1 (centres unmarked)
remaining activity (PDGFRA; enzyme activity, inhibitor, radiometric; 1 µM): 94%

Cc1ccc(NC(=O)c2ccc(C)c(C(F)(F)F)c2)cc1C#Cc1nn(C2CCC(O)CC2)c2ncnc(N)c12 (centres unmarked)
remaining activity (PDGFRA V561D; enzyme activity, inhibitor; 10 µM): 0%

O=C1Nc2ccc(Cl)cc2C1=Cc1cc(Cl)c(O)c(Cl)c1
remaining signal (PDGFRA; cell-free assay; 0.5 µM): 70.3%

Cc1nccc(COC(=O)N2C[C@@H]3[C@@H](CNC(=O)c4ccc5[nH]nnc5c4)[C@@H]3C2)n1
remaining binding (PDGFRA; cell-free assay, competition with immobilised ligand; 1 µM): 80%

COc1cc(Nc2cnc(C#N)c(O[C@H](C)CN(C)C)n2)ncc1-c1cnn(C)c1
remaining activity (PDGFRA; enzyme activity, inhibitor, radiometric; 1 µM): 60%

Cc1ccc(C(=O)NCc2ccsc2)cc1C#Cc1cn(C(C)C)c2ncnc(N)c12
activity vs control (PDGFRA V561D; enzyme activity, inhibitor; 1 µM): 1%

O=C(N1CCS(=O)(=O)CC1)N1C[C@H](c2ccc(OC(F)(F)F)cc2)C[C@H](c2nc(C3CC3)no2)C1
remaining binding (PDGFRA; cell-free assay, competition with immobilised ligand; 1 µM): 100%

CS(=O)(=O)CCNCc1ccc(-c2ccc3ncnc(Nc4ccc(OCc5cccc(F)c5)c(Cl)c4)c3c2)o1
remaining signal (PDGFRA; cell-free assay; 0.5 µM): 108%

CNC(=O)c1cc2c(Oc3ccc(NC(=O)C4(C(=O)Nc5ccc(F)cc5)CC4)cc3)ccnc2cc1OC
inhibition (PDGFRA V561D; enzyme activity, inhibitor, radiometric; 1 µM): 101%

N#CC1(c2ccccn2)CCN(Cc2cc(C(=O)N3CCCC3)c(=O)n3ccccc23)CC1
remaining binding (PDGFRA; cell-free assay, competition with immobilised ligand; 1 µM): 97%

COc1cc(-c2cc(-c3ccc(N4CCNCC4)cc3)cnc2N)cc(OC)c1OC
inhibition (PDGFRA T674I; enzyme activity, inhibitor; 1 µM): 4%

CCC(=N\O)/C(C)=C/c1ccc(F)cc1
remaining binding (PDGFRA; cell-free assay, competition with immobilised ligand; 1 µM): 78%

Cc1cc(NC(=O)c2cccc3cc(-c4cccc5[nH]nc(N)c45)ccc23)ccc1F
activity vs control (PDGFRA; enzyme activity, inhibitor; 0.1 µM): 92%

Cc1nc(Cc2cccc(C(F)(F)F)c2)sc1-c1ccc(C(N)=O)nc1
remaining binding (PDGFRA; cell-free assay, competition with immobilised ligand; 1 µM): 88%

CC(C)(C)c1nc(-c2cccc(NS(=O)(=O)c3c(F)cccc3F)c2F)c(-c2ccnc(N)n2)s1
remaining activity (PDGFRA; enzyme activity, inhibitor, radiometric; 1 µM): 103%

N#CCCc1ccc2c(c1)-c1[nH]c3ccc([N+](=O)[O-])cc3c1CC(=O)N2
remaining signal (PDGFRA; cell-free assay; 0.5 µM): 87.4%

CCc1ccccc1C(=O)Nc1n[nH]c2c(C)c(F)c(C3C(C#N)=C(C)N(C)C(C)=C3C#N)cc12
remaining binding (PDGFRA; cell-free assay, competition with immobilised ligand; 1 µM): 100%

CC(C)(O)[C@H]1CC[C@H](Nc2ccc3ncc(-c4cccc(C(F)(F)F)c4)n3n2)CC1
remaining activity (PDGFRA; enzyme activity, inhibitor; 1 µM): 44.5%

COc1cc2ncnc(Nc3ccc(Oc4ccccc4)cc3C)c2cc1OC
inhibition (PDGFRA; enzyme activity, inhibitor; 1 µM): 9%

FC(F)(F)Oc1cccc(-c2cnc3ccc(-c4ccncc4)nn23)c1
activity vs control (PDGFRA; enzyme activity, inhibitor, radiometric; 1 µM): 70%

COc1ccc2cc(OCC3(C(=O)O)CN(C(=O)c4ccc(F)cc4)C3)ccc2c1
remaining binding (PDGFRA; cell-free assay, competition with immobilised ligand; 1 µM): 100%

Cc1ccc(C(=O)Nc2ccc(CN3CCN(C)CC3)c(C(F)(F)F)c2)cc1C#Cc1cnc2cccnn12
remaining activity (PDGFRA; enzyme activity, inhibitor; 23.5 nM): 5.3%

C[C@@H]1CN(c2cc(-c3nn(C)c4ccc(OC5(C)CC5)cc34)ncn2)C[C@H](C)O1
remaining binding (PDGFRA; cell-free assay, competition with immobilised ligand; 1 µM): 83%

O=C(Nc1cnn(-c2csc(C(=O)NC3COC3)c2)c1)Nc1c(F)cccc1Cl
remaining activity (PDGFRA; enzyme activity, inhibitor; 5 µM): 107%

CC/C(=N\NC(=O)NCc1cccc(O)c1)c1ccc(O)c(C)c1O
inhibition (PDGFRA T674I; enzyme activity, inhibitor; 0.1 µM): -0.2%

CCCOc1ccc(OC)c(F)c1C(=O)c1ccc(C(=O)N[C@@H]2CNC[C@H]2NC(=O)c2ccc3[nH]ncc3c2)cc1
remaining activity (PDGFRA V561D; enzyme activity, inhibitor; 10 µM): 6%
